Consider three substances from PMC6930011 (Journal of the American Chemical Society, 2019).

Where no end group is shown, it is not given here.

One experiment concerns hPTHR1. Kind of experiment: Washout assay of cAMP signaling duration. The class given is cell-based, human. As to conditions: excess PTHR1 antagonist (D)Trp^12,Tyr^34-bPTH(7-34) during washout; 1 nM agonist. The method, boiled down: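 HEK293 cells stably expressing hPTHR1, with β-arrestin at endogenous levels, were stimulated with 1 nM agonist for a defined period. Agonist was then washed off and cAMP monitored during the ligand-off phase, with excess antagonist present after washout and, in some runs, BA1 added as well. Output was area under curve, normalized to PTH(1-34)-NH2 at 1 nM. Data were mean ± s.e.m. from n = 3–4 independent experiments, compared by one-way ANOVA.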

In another experiment the test system is PTHR1. It is filed as cell-based. Conditions: HEK293 cells stably expressing HA-tagged PTHR1.
Another experiment deals with human PTHR1. Kind of experiment: cAMP production, GloSensor assay in HEK-293 cells stably expressing human PTHR1. The class given is cell-based. Conditions: relative to PTH(1-34)-NH2; Figure S2.

Turning to PTH(1-34)-NH2, the “effect of antagonist after washout on duration and extent of cAMP production” value in the experiment with hPTHR1 was “only a modest drop”. For the same substance, the “co-IP of the PTHR1 and endogenous β-arrestin” value with PTHR1 is recorded as “effectively induced co-IP”.

Take “Trp^1-PTHrP(1-36)-NH2 (WVSEHQLLHDKGKSIQDLRRRFFLHHLIAEIHTAEI-NH2; UniProt P12272 37-72, looked up, variant A1W)”: the “potency in stimulating cAMP production, fold less potent than PTH(1-34)-NH2” value in the experiment on human PTHR1 is reported as ~ 5 fold.

Regarding “Tyr^1-PTH(1-34)-NH2 (YVSEIQLMHNLGKHLNSMERVEWLRKKLQDVHNF-NH2; UniProt P01270 32-65, looked up, variant S1Y)”, in the experiment with human PTHR1, the “potency in stimulating cAMP production, fold less potent than PTH(1-34)-NH2” value is listed as ~ 5 fold.
